ChEMBL document CHEMBL1133111, “Structure-based discovery of small molecule inhibitors targeted to protein tyrosine phosphatase 1B” (J Med Chem, 2000)
Several values for one entry are separate records, joined by “and”; a condition that tells them apart may be missing. Equal entries are not always repeated.

What was measured:
[1] = target: T1, Tyrosine-protein phosphatase non-receptor type 1 (Homo sapiens) (UniProt P18031); test: Inhibitory activity against protein tyrosine phosphatases (PTP1B) (Kis=slope inhibitory constant)
T1 sequence (whole entry): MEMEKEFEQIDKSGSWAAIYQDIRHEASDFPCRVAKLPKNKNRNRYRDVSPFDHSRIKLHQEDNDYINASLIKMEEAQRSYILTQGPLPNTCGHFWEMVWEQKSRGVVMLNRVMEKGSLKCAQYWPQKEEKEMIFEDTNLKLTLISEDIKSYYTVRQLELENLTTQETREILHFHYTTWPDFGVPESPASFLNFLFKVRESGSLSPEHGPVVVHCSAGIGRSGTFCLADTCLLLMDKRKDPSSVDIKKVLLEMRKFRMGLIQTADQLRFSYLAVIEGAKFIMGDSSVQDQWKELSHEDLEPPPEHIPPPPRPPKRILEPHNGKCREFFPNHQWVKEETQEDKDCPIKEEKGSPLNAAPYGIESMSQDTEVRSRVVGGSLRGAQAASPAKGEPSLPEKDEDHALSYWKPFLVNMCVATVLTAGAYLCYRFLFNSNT
How it was run: (§1)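 Recombinant enzymes used: human PTP1B and LAR bearing both PTPase domains. Compounds were dissolved in DMSO, with 10% DMSO final in all reactions. Buffer was 50 mM 3,3-dimethylglutarate, pH 7.0, ionic strength 0.15 M set with NaCl, at 30 °C. Initial rates of pNPP hydrolysis were measured at eight substrate levels (0.2–5 Km) and three fixed inhibitor levels. Reactions were quenched with NaOH and read at A405 (ε 18 000 M⁻¹ cm⁻¹), correcting for non-enzymatic hydrolysis. Kis (slope) and Kii (intercept) were obtained from steady-state kinetics.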

[2] = target: Receptor-type tyrosine-protein phosphatase F (Rattus norvegicus) (UniProt Q64604); test: (§2) Inhibitory activity against rat recombinant leukocyte-common antigen-related molecule (LAR)
How it was run: (§3)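 Recombinant enzymes: human PTP1B; human PTPα intracellular fragment with both PTPase domains, cleaved from GST fusion; LAR with both PTPase domains; VHR purified to homogeneity. pNPP hydrolysis at 30 °C, pH 7.0, 50 mM 3,3-dimethylglutarate, ionic strength 0.15 M (NaCl), 10% DMSO final. Quenched with 1 N NaOH, A405 read. Ki from eight pNPP levels (0.2–5 Km) at three inhibitor concentrations.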

[3] = target: Receptor-type tyrosine-protein phosphatase F (Rattus norvegicus) (UniProt Q64604); test: as §2; how it was run: as §1; remark: listed apart in the source
[4] = target: T1, Tyrosine-protein phosphatase non-receptor type 1 (Homo sapiens); test: Inhibitory activity against protein tyrosine phosphatases (PTP1B) (Kii=intercept inhibitory constant); how it was run: as §1
[5] = target: Dual specificity protein phosphatase 3 (Homo sapiens) (UniProt P51452); test: Inhibitory activity against human recombinant vaccinia H1 related phosphatase (Dual specificity protein phosphatase 3); how it was run: as §3
[6] = target: Receptor-type tyrosine-protein phosphatase alpha (Homo sapiens) (UniProt P18433); test: Inhibitory activity against protein tyrosine phosphatases alpha (PTP alpha); how it was run: as §3
[7] = target: T1, Tyrosine-protein phosphatase non-receptor type 1 (Homo sapiens); test: Inhibitory activity against protein tyrosine phosphatases (PTP1B); no inhibition at 1 mM

Chain of Dual specificity protein phosphatase 3 (Homo sapiens) (P51452 whole entry, looked up): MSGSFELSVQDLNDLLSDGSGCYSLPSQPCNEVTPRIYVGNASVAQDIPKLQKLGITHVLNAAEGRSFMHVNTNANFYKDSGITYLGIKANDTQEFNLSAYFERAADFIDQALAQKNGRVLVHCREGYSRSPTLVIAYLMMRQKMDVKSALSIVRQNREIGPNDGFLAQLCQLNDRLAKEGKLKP
Chain of Receptor-type tyrosine-protein phosphatase F (Rattus norvegicus) (Q64604 whole entry, the tested form may be a part): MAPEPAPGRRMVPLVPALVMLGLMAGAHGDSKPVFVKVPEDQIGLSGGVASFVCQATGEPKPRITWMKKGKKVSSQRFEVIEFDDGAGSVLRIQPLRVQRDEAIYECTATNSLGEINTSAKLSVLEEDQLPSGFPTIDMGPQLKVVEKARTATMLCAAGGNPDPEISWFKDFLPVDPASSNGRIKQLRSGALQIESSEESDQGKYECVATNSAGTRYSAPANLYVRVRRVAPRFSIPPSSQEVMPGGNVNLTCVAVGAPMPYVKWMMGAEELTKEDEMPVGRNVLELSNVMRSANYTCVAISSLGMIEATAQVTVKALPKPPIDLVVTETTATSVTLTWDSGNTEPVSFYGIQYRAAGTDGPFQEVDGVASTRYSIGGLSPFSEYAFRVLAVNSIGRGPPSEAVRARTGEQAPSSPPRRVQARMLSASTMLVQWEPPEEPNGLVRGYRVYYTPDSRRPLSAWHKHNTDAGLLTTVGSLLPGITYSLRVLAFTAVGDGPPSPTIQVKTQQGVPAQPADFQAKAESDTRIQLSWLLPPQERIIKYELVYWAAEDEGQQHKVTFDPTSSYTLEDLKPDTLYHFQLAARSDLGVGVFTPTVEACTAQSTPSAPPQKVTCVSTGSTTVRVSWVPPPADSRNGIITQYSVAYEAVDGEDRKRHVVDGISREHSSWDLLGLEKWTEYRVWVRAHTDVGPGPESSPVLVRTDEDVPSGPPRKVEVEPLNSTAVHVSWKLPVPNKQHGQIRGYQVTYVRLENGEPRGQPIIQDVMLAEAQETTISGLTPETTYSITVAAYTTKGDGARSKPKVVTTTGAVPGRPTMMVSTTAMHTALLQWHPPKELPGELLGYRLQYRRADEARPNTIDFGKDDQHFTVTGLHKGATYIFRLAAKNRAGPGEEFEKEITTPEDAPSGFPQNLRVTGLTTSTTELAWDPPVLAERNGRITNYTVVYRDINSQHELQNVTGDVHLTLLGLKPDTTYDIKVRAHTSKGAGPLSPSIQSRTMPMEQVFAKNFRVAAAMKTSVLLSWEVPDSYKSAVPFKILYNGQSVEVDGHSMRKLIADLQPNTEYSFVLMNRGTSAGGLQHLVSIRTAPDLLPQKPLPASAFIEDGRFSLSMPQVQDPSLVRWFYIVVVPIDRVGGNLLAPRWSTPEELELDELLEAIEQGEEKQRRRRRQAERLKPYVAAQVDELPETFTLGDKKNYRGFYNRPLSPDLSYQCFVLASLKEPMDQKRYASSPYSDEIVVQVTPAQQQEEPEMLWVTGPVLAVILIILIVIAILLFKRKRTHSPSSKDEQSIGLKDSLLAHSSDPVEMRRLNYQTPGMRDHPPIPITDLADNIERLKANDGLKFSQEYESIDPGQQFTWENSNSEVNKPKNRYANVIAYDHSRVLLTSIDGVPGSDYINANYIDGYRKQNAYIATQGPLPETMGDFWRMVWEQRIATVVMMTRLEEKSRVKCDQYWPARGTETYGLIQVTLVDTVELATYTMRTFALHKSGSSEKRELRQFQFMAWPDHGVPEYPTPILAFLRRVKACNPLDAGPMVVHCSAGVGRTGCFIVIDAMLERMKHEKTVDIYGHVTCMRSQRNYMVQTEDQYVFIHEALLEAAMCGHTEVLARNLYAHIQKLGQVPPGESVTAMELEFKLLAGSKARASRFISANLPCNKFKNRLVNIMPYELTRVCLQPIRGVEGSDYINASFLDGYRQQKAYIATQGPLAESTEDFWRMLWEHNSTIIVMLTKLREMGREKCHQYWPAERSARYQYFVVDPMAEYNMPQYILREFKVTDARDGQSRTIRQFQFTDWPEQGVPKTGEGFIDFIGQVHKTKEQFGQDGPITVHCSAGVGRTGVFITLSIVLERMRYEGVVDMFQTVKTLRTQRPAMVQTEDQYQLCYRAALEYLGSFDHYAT
Chain of Receptor-type tyrosine-protein phosphatase alpha (Homo sapiens) (P18433 20-802 limits assumed): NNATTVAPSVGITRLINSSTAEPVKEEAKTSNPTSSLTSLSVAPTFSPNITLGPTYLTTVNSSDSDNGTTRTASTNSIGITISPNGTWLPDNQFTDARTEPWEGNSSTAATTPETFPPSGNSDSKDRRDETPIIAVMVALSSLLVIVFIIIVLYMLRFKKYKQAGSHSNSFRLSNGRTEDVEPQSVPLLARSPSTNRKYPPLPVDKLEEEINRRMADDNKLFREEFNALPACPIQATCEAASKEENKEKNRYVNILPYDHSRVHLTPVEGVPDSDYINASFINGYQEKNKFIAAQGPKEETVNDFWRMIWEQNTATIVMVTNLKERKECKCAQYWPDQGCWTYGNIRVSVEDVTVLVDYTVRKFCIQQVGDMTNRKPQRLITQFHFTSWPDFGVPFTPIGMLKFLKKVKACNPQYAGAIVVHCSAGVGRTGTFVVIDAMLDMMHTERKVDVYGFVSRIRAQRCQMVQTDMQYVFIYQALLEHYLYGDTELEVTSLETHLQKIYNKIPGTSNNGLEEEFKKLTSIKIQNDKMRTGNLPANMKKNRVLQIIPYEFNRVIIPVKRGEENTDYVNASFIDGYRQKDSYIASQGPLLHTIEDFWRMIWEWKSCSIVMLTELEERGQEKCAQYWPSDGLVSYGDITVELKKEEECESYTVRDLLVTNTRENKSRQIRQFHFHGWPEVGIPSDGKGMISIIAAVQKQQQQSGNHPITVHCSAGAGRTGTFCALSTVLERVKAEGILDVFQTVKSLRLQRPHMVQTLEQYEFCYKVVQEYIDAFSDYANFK

SMILES	Kis [1]	Kis [2]	Kii [3]	Kii [4]	Kis [5]	Kis [6]	NI [7]
C[C@]12CC[C@@H]3c4ccc(OS(=O)(=O)O)cc4CC[C@H]3[C@@H]1CCC2=O	2100 µM						
O=C(O)c1ccccc1O	19400 µM						
O=C(CSc1nnc(Nc2ccc(F)cc2)s1)c1ccc(Cl)cc1	110 µM	53 µM	92 µM	131 µM	> 100 µM	57 µM	
Cc1ccc2c(c1)nc(S)n2CNc1ccc(C(=O)O)c(O)c1	750 µM						
O=[N+]([O-])c1ccc(OS(=O)(=O)O)cc1	10000 µM						
O=C1c2ccccc2-c2cc([N+](=O)[O-])cc3cccc1c23	21 µM	68 µM and 57 µM			> 100 µM	> 100 µM	
O=C(/C=C/c1cccc([N+](=O)[O-])c1)c1c(O)nc2cc([N+](=O)[O-])ccc2c1-c1ccccc1	54 µM	> 100 µM			> 100 µM	> 100 µM	
O=C(O)c1ccc(Oc2ccc(C(=O)c3ccc4c(c3)C(=O)OC4=O)cc2)cc1	510 µM	> 1000 µM			> 1000 µM	> 1000 µM	
C[C@]12CC[C@@H]3c4ccc(OS(=O)(=O)O)cc4CC[C@H]3[C@@H]1CC[C@@H]2O							no inhibition at 1 mM
O=S(=O)(O)c1ccc2c3c(ccc2c1)CCCC3	240 µM	> 1000 µM			> 1000 µM	410 µM	
O=S(=O)(O)Oc1c2ccccc2c2ccc3c(OS(=O)(=O)O)c4ccccc4c4ccc1c2c34	39 µM	> 100 µM			> 100 µM	> 100 µM	
O=C(O)c1cc(NCn2c(S)nc3ccccc32)ccc1O	61 µM	> 100 µM			> 100 µM	180 µM	
